pIC50: −log10 of the molar value. Blank lines part the entries; values can stand above or below the molecule they belong to. Activity calls are given as the source filed them. No cut-off for these calls is given here.
Experiments:
MDA-MB-468 = test: Growth inhibition of human MDA-MB-468 cells after 72 hrs by MTT assay; type: functional; settings: MDA-MB-468, 72 h
MDA-MB-231 = test: Growth inhibition of human MDA-MB-231 cells after 72 hrs by MTT assay; type: functional; settings: MDA-MB-231, 72 h
MCF7 [1] = test: Growth inhibition of human MCF7 cells after 72 hrs by MTT assay; type: functional; settings: MCF7, 72 h
A549 [2] = test: Growth inhibition of human A549 cells after 72 hrs by MTT assay; type: functional; settings: A549, 72 h
[3] = Inhibition of CREB-mediated gene transcription in human HEK293T cells by renilla luciferase reporter assay; type: cell-based; settings: HEK-293T
Outline: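 HEK 293T cells transfected with pCRE-RLuc, replated after 3 h and attached overnight; compound added, then forskolin (final 10 µM) 30 min later; 5 h at 37 °C.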

[4] = Inhibition of KIX domain of CBP interaction with KID domain of CREB after 20-24 hrs by Renilla luciferase complementation assay
Outline: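 RLucC-KIX (20 ng) and KID-RLucN lysate (1.0 µg) per reaction in Renilla lysis buffer with compound, incubated at 4 °C for 20–24 h; residual luminescence read with benzyl-coelenterazine in PBS pH 7.4.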

A549 [5] = test: Inhibition of CREB in human A549 cells assessed as reduction in VEGF level at 2.5 to 10 uM after 24 hrs by ELISA; type: cell-based
Outline: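 A549 cells treated in duplicate for 24 h; VEGF in culture medium measured by ELISA and normalized to medium protein concentration; one-way ANOVA.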

A549 [6] = test: Inhibition of CREB in human A549 cells assessed as reduction in Bcl-2 protein expression at 5 to 10 uM after 48 hrs by Western blot analysis; type: cell-based
Outline: (§1)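 Exponentially growing A549 cells treated 48 h; washed in cold PBS, lysed in NP-40 buffer (50 mM Tris pH 8.0, 5 mM EDTA, 150 mM NaCl, 1 mM DTT, 0.5% NP-40) with 8 M urea. Equal protein on 10% SDS-PAGE, PVDF transfer, antibody detection; GAPDH loading control.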

HFF = test: Cytotoxicity against human HFF cells assessed as effect on cell viability at 5 to 10 uM after 48 hrs by trypan blue exclusion assay; type: cell-based
Outline: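 HFF cells (maintained in DMEM, 10% FBS, 37 °C, 5% CO2) exposed to increasing compound concentrations in triplicate for 48 h; live cells counted by trypan blue exclusion.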

HMEC = test: Cytotoxicity against HMEC assessed as effect on cell viability at less than or equal to 10 uM after 48 hrs by trypan blue exclusion assay; type: cell-based; settings: human
Outline: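 HMEC grown in MEGM complete medium, switched to DMEM with 10% FBS and penicillin/streptomycin on the day of treatment; compound added at various concentrations, triplicate, 48 h at 37 °C, 5% CO2. Live cells counted by trypan blue exclusion; one-way ANOVA.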

MCF7 [7] = test: Cytotoxicity against human MCF7 cells expressing wild type CREB assessed as reduction in cell proliferation at 0.5 to 10 uM after 48 hrs by MTT assay; type: functional, cell-based
Outline: (§2)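 MCF-7 cells stably transfected with Flag-tagged VP16-CREB (G418 2 mg/mL selection; expression checked by anti-FLAG blot) alongside parental MCF-7. Compound at indicated concentrations in triplicate for 48 h; live cells quantified with MTT reagent; Student's t-test.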

MCF7 [8] = test: Cytotoxicity against human MCF7 cells expressing VP16-CREB mutant assessed as effect on cell proliferation at 0.5 to 10 uM after 48 hrs by MTT assay; type: functional, cell-based; outline: as §2
A549 [9] = test: Induction of apoptosis in human A549 cells assessed as necrotic cells at 10 uM after 48 hrs by Annexin V-FITC/PI staining based flow cytometry (reference value: 1.5%); type: functional
A549 [10] = test: Induction of apoptosis in human A549 cells assessed as late apoptotic cells at 10 uM after 48 hrs by Annexin V-FITC/PI staining based flow cytometry (reference value: 2.98%); type: functional
A549 [11] = test: Induction of apoptosis in human A549 cells assessed as early apoptotic cells at 10 uM after 48 hrs by Annexin V-FITC/PI staining based flow cytometry (reference value: […]); type: functional
A549 [12] = test: Induction of apoptosis in human A549 cells assessed as viable cells at 10 uM after 48 hrs by Annexin V-FITC/PI staining based flow cytometry (reference value: 91.6%); type: functional; settings: A549, 48 h, read-out: Activity
A549 [13] = test: Induction of apoptosis in human A549 cells assessed as necrotic cells at 7.5 uM after 48 hrs by Annexin V-FITC/PI staining based flow cytometry (reference value: 1.5%); type: functional
A549 [14] = test: Induction of apoptosis in human A549 cells assessed as late apoptotic cells at 7.5 uM after 48 hrs by Annexin V-FITC/PI staining based flow cytometry (reference value: 2.98%); type: functional
A549 [15] = test: Induction of apoptosis in human A549 cells assessed as early apoptotic cells at 7.5 uM after 48 hrs by Annexin V-FITC/PI staining based flow cytometry (reference value: […]); type: functional
A549 [16] = test: Induction of apoptosis in human A549 cells assessed as viable cells at 7.5 uM after 48 hrs by Annexin V-FITC/PI staining based flow cytometry (reference value: 91.6%); type: functional; settings: A549, 48 h, read-out: Activity
A549 [17] = test: Induction of apoptosis in human A549 cells assessed as necrotic cells at 5 uM after 48 hrs by Annexin V-FITC/PI staining based flow cytometry (reference value: 1.5%); type: functional
A549 [18] = test: Induction of apoptosis in human A549 cells assessed as late apoptotic cells at 5 uM after 48 hrs by Annexin V-FITC/PI staining based flow cytometry (reference value: 2.98%); type: functional
A549 [19] = test: Induction of apoptosis in human A549 cells assessed as early apoptotic cells at 5 uM after 48 hrs by Annexin V-FITC/PI staining based flow cytometry (reference value: […]); type: functional
A549 [20] = test: Induction of apoptosis in human A549 cells assessed as viable cells at 5 uM after 48 hrs by Annexin V-FITC/PI staining based flow cytometry (reference value: 91.6%); type: functional; settings: A549, 48 h, read-out: Activity
A549 [21] = test: Induction of apoptosis in human A549 cells assessed as PARP cleavage at 5 to 10 uM after 48 hrs by Western blot analysis; type: functional, cell-based; outline: as §1
[22] = target: Cellular tumor antigen p53 (Homo sapiens) (UniProt P04637); test: Inhibition of p53 in human A549 cells assessed as effect on p21 gene expression at 1 to 10 uM after 4 hrs by quantitative RT-PCR analysis; type: cell-based
Outline: (§3)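 A549 cells treated in duplicate for 4 h; total RNA DNase-treated (37 °C, 30 min), reverse-transcribed with random hexamers; qPCR with SYBR Green normalized to HPRT; one-way ANOVA.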

A549 [23] = test: Inhibition of CREB in human A549 cells assessed as reduction in VEGF gene expression at 10 uM after 4 hrs by quantitative RT-PCR analysis; type: cell-based
A549 [24] = test: Inhibition of CREB in human A549 cells assessed as reduction in Bcl-2 gene expression at 1 to 10 uM after 4 hrs by quantitative RT-PCR analysis; type: cell-based; outline: as §3
[25] = target: Cellular tumor antigen p53 (Homo sapiens) (UniProt P04637); test: Inhibition of p53 transfected in HEK293T cells assessed as gene transcription after 5 hrs by Renilla luciferase reporter assay; type: cell-based; settings: HEK-293T
[26] = target: Cellular tumor antigen p53 (Homo sapiens) (UniProt P04637); test: Inhibition of p53 in human A549 cells assessed as effect on p21 protein expression at 5 to 10 uM after 48 hrs by Western blot analysis; type: cell-based; outline: as §1

Chain of Cellular tumor antigen p53 (Homo sapiens) (P04637 whole entry, looked up): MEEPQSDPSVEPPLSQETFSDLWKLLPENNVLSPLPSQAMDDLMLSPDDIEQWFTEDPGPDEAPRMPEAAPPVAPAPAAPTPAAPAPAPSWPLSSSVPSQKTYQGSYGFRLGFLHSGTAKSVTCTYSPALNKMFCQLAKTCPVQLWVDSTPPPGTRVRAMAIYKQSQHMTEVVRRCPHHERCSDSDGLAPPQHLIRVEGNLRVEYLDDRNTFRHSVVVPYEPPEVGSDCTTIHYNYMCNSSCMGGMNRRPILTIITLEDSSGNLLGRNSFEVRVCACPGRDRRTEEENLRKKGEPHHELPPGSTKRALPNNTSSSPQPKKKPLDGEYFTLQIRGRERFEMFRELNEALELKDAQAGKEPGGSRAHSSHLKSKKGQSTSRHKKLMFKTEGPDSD

SMILES: O=C(Nc1ccc(Cl)cc1)c1cc2ccccc2cc1O
inhibition (A549 [5]): Active
inhibition (A549 [6]): Active
GI50 (MDA-MB-468): 1.46 µM
GI50 (MDA-MB-231): 2.35 µM
GI50 (MCF7 [1]): 2.81 µM
GI50 (A549 [2]): 2.9 µM
pIC50 [3]: 5.64
pIC50 [4]: 5.54
Activity (HFF): Non-toxic
Activity (HMEC): Non-toxic
Activity (MCF7 [7]): Active
Activity (MCF7 [8]): inactive
Activity (A549 [9]): 0.58%
Activity (A549 [10]): 4.2%
Activity (A549 [11]): 19.4%
viability at 10 µM (A549 [12]): 75.9%
Activity (A549 [13]): 1.42%
Activity (A549 [14]): 2.9%
Activity (A549 [15]): 10.1%
viability at 7.5 µM (A549 [16]): 85.6%
Activity (A549 [17]): 1.36%
Activity (A549 [18]): 3.06%
Activity (A549 [19]): 6.5%
viability at 5 µM (A549 [20]): 89.1%
Activity (A549 [21]): Active
inhibition [22]: inactive
inhibition (A549 [23]): Active
inhibition (A549 [24]): Active
inhibition [25]: inactive
inhibition [26]: inactive

SMILES: O=C(Nc1cnccn1)c1cc2ccccc2cc1O
GI50 (MDA-MB-468): 37.6 µM
GI50 (MDA-MB-231): > 100 µM
GI50 (MCF7 [1]): 17.9 µM
GI50 (A549 [2]): 33.2 µM
pIC50 [3]: < 4.30
pIC50 [4]: 4.69

SMILES: O=C(Nc1ccncc1)c1cc2ccccc2cc1O
GI50 (MDA-MB-468): 63.4 µM
GI50 (MDA-MB-231): 35.5 µM
GI50 (MCF7 [1]): 15.8 µM
GI50 (A549 [2]): 25 µM
pIC50 [3]: 4.68
pIC50 [4]: 4.79

Second part, the molecule after the results:

GI50 (MDA-MB-468): 2.94 µM
GI50 (MDA-MB-231): 7.87 µM
GI50 (MCF7 [1]): 9.76 µM
GI50 (A549 [2]): 5.51 µM
pIC50 [3]: 5.30
pIC50 [4]: 4.46
SMILES: O=C(Nc1ccc(I)cc1)c1cc2ccccc2cc1O

GI50 (MDA-MB-468): 0.85 µM
GI50 (MDA-MB-231): 2.2 µM
GI50 (MCF7 [1]): 6.86 µM
GI50 (A549 [2]): 3.65 µM
pIC50 [3]: 5.64
pIC50 [4]: 5.29
SMILES: O=C(Nc1ccc(F)c(Cl)c1)c1cc2ccccc2cc1O

GI50 (MDA-MB-468): 2.78 µM
GI50 (MDA-MB-231): 11.4 µM
GI50 (MCF7 [1]): 4.16 µM
GI50 (A549 [2]): 6.78 µM
pIC50 [3]: 5.31
pIC50 [4]: 5.76
SMILES: O=C(Nc1ccc(F)cc1)c1cc2ccccc2cc1O

GI50 (MDA-MB-468): 6.65 µM
GI50 (MDA-MB-231): 17.2 µM
GI50 (MCF7 [1]): 2.27 µM
GI50 (A549 [2]): 4.83 µM
pIC50 [3]: 5.24
pIC50 [4]: 5.27
SMILES: O=C(Nc1ccccc1Cl)c1cc2ccccc2cc1O

GI50 (MDA-MB-468): 4.19 µM
GI50 (MDA-MB-231): 11.6 µM
GI50 (MCF7 [1]): 2.09 µM
GI50 (A549 [2]): 3.57 µM
pIC50 [3]: 5.43
pIC50 [4]: 5.62
SMILES: O=C(Nc1ccc(F)c(F)c1)c1cc2ccccc2cc1O

Source: ChEMBL document CHEMBL2203129, “Structure-activity relationship studies of naphthol AS-E and its derivatives as anticancer agents by inhibiting CREB-mediated gene transcription” (Bioorg Med Chem, 2012)
